Compound activity as filed in PubChem BioAssay.
Compounds with a hit are over-represented: about 3.5% of the library has one in this group of screens.
MrgX1 antag: blocks BAM8-22 activation of human MrgX1 receptor. Q96LB2. MRGX1-HEK293 calcium flux, Fluo-4, BAM8-22 antagonism; stronger effect = lower value. B-score at 10 µM. 1.3% of 310,000 active;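 active = calcium-response B-score plate-corrected more than 3 library SD below zero, starting fluorescence within 5 deviations, no agonist response on first addition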;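 also: peak minus trough fluorescence over baseline after final BAM8-22 challenge near maximal dose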
Target sequence (Q96LB2 whole entry, looked up): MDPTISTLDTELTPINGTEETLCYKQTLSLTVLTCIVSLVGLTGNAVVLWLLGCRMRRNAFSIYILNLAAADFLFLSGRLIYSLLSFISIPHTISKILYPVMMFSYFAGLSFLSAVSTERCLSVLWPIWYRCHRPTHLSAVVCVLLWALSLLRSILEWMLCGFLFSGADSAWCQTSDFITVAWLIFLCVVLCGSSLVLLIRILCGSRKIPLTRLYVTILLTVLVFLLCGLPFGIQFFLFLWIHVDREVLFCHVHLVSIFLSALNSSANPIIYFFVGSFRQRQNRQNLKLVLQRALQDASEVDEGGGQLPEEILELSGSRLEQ
MrgX1 ag: agonists of human MrgX1 receptor. Q96LB2. MrgX1-HEK293 cells, Fluo-4 calcium fluorescence, agonist mode; stronger effect = higher value. B-score at 10 µM. 0.44% of 310,000 active. AID 588627;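 active = calcium response B-score plate-corrected fluorescence ratio at least 3 library SD, with starting fluorescence B-score inside 5 SD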
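Assay system: stable human MrgX1 HEK293 cell line. Quantity: 15,000 cells per well. Schedule: cells plated overnight, dye loaded 0.5 h 37 °C, 0.5 h room temperature. Detection: Fluo-4 NW calcium-flux fluorescence, kinetic read. Read-out basis: peak-minus-minimum fluorescence over baseline, converted to B scores. Control set: positive and negative control wells on each plate.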
RGS4 inh: inhibitors of human RGS4 | P49798 | HEK293 M3R/RGS4 inducible, Fluo-4 calcium flux; stronger effect = higher value; triggered by carbachol at its EC20 | B-score at 10 µM | 0.45% of 310,000 active | AID 463165;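 active = B-score, a plate-corrected calcium signal, over three deviations above library mean, with baseline fluorescence within five deviations of library mean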;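 also: RGS4 expression induced by doxycycline in cells with stable M3 receptor; B-score is computed from the integrated fluorescence ratio over baseline after carbachol; higher B-score means a larger calcium signal and so more RGS4 inhibition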
MrgX1 PAM: allosterically activates human MrgX1 receptor signaling. MrgX1-HEK293, Fluo-4 calcium flux, FDSS; stronger effect = higher value. B-score at 10 µM. 0.63% of 310,000 active. AID 588675;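 active = plate-corrected calcium response at least 3 library SD above typical, normal starting fluorescence, not activating the receptor alone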;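 also: compound read alongside a low EC10 to EC30 dose of BAM8-22 agonist; peak minus trough fluorescence over baseline measured at the second addition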
RGS4 pot: RGS4 potentiation or activation; 0.92% of 310,000 active; B-score at 10 µM; HEK293 M3R/inducible RGS4, carbachol calcium flux Fluo4; stronger effect = lower value; AID 463111;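 active = B-score of the integrated calcium signal more than 4 SD below the library mean, with starting fluorescence not abnormally high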;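 also: negative B-score means reduced calcium response which marks RGS4 activation or potentiation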
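Material: M3R-expressing HEK293 line, RGS4 induced by doxycycline | Schedule: Overnight RGS4 induction, 30 min dye load 37 °C, 20 min compound RT | Measured by: Fluo4 fluorescence kinetic imaging of calcium | Read-out: Integrated calcium ratio converted to B score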
* = called active by the depositor; i = inactive; nt = no result shown.

SMILES | MrgX1 antag | MrgX1 ag | RGS4 inh | MrgX1 PAM | RGS4 pot
CC(C)(C)NC(=O)COC(=O)CNC(=O)c1cc(Cl)cc([N+](=O)[O-])c1 | i | i | i | i | i
COc1ccc(C(=O)COC(=O)CCNS(=O)(=O)c2ccccc2)cc1Br | -5.6* | i | i | i | i
CCOC(=O)C1=C(C)N=c2s/c(=C/c3ccc(OCC(=O)O)cc3)c(=O)n2C1c1ccc(OC)cc1OC (stereo not given) | i | i | i | i | i
O=C(O)c1ccccc1C(=O)Nc1ccccc1 | i | i | i | i | i
CC(=O)[C@@]1(O)C(C)CC2C3C=C(C)C4=Cc5c(cnn5-c5ccccc5)C[C@]4(C)C3C(O)C[C@@]21C (stereo not given in full) | i | i | i | i | i
COc1ccc(C)cc1NC(=O)CNC(C)C(=O)Nc1ccc(C(C)=O)cc1 (stereo not given) | i | i | i | i | i
Cc1cc(NC(=O)c2c([N+](=O)[O-])c(C)nn2C)no1 | -5* | i | i | i | i
CCOC(=O)c1nn(-c2ccc(Cl)cc2Cl)c(=N)c(C#N)c1C | -7.5* | i | i | i | i
CCOc1cc(N2CCOCC2)c(OCC)cc1NC(=O)COC(=O)COc1ccc(C#N)cc1 | -6.3* | i | i | i | i
Cc1cc(NCCCO)n2nc(-c3cccs3)cc2n1 | i | i | i | i | i
COc1ccc(-c2cc(-c3ccccc3)nc(Cl)n2)cc1OC | i | i | i | i | -7*
NC(=S)N/N=C/c1c[nH]c2ccc(OCc3ccccc3)cc12 | i | i | i | i | -7.1*
Cc1nc(N/N=C/c2ccc(O)cc2)c2cnn(-c3ccccc3)c2n1 | -7.5* | i | i | i | i
Cn1c(NNC(=O)C(c2ccccc2)c2ccccc2)cc(=O)n(C)c1=O | i | i | i | i | i
Cc1ccc(C(=O)O)cc1NS(=O)(=O)c1ccc2c(c1)oc(=O)n2C | i | i | i | i | i
O=C1c2cccc3c(N4CCCCC4)ccc(c23)C(=O)N1CCO | i | i | i | i | i
Cc1cccc(C)c1NC(=O)/C(=C/c1ccco1)c1ccccc1 | i | i | i | 12* | i
COc1ccc(N2C(=O)CSC2c2ccc3c(c2)OCO3)cc1 (stereo not given) | i | i | i | i | -7*
CN1C2CCC1/C(=C\c1ccccc1)C(=O)/C2=C\c1ccccc1 | i | i | i | 12* | i
O=C(Nc1nc(-c2ccc3c(c2)OCO3)cs1)C1COc2ccccc2O1 (stereo not given) | i | i | i | i | -7.5*
COc1ccc(C(=O)c2ccc(OC)c(OC)c2)cc1 | -5* | i | i | i | i
O=C(OCc1nnc(-c2ccc(Br)cc2)o1)c1cncc(Br)c1 | i | i | i | i | i
COc1cccc(NC(=S)N2CCC(N(C)CC3CCCO3)CC2)c1 (stereo not given) | i | i | i | i | i
CCOC(=O)c1ccc(Nc2nc(-c3cccnc3)nc3ccccc23)cc1 | i | i | i | i | -7.1*
CCOc1ccc(OCCOC(=O)CNC(=O)c2ccc(Cl)cc2Cl)cc1 | -7* | i | i | i | i
SMILES | MrgX1 antag | MrgX1 ag | RGS4 inh | MrgX1 PAM | RGS4 pot
O=Cc1nc(-c2ccccc2Cl)n2ccccc12 | -6.3* | i | i | i | i
Cc1ccc(C(=O)C2CCN(CC(=O)Nc3ccc(N(C)C)cc3)CC2)cc1 | i | i | i | i | i
Cc1cccc(N2CCN(C(=O)c3cn(C)c(=O)c4c3c3ccccc3n4C)CC2)c1C | i | i | i | 9.5* | i
CCCCn1c(N)c(N(CC(C)C)C(=O)CCCSc2nncs2)c(=O)[nH]c1=O | i | i | i | i | i
CCNc1c(NS(=O)(=O)c2ccc(Cl)s2)c(=O)oc2ccccc12 | i | i | i | i | i
COC(=O)c1sc2cc([N+](=O)[O-])cc(SCC(C)C)c2c1N | -9.2* | i | i | i | i
N#CC(c1ccccc1)N(CCCCl)C(=O)c1ccccc1 (stereo not given) | i | i | i | i | i
